Screens from PubChem BioAssay.
OX1R antag-1: blocks the human orexin 1 receptor. 330,000 tested, 0.43% active. CHO/OX1R cells, Fluo-8 calcium fluorescence, orexin A. O43613. inhibition, % at 5 µM;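 active = inhibition above its plate's threshold, mean inhibition of all tested compounds on the plate plus 3 SD, cut at about 37% in these data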
CHO parental Ca: counter-screen for OX1R antagonists: effect in parental CHO cells | parental CHO-K1, ATP-induced calcium, Fluo-8 fluorescence | inhibition, % at 5.6 µM | 330,000 tested, 0.63% active | AID 463079;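 active = inhibition above that plate's mean sample inhibition plus 3 SD, cut at about 26% in these data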
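Material – parental CHO cells · Reagent – ATP stimulus · Compound – single nominal dose of 5.6 µM per compound · Detection – Fluo-8 fluorescence · Read-out basis – percent inhibition of calcium signal · Controls – ATP-challenged DMSO wells low, unchallenged DMSO wells high · Repeats – no replicates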
OX1R antag-2: blocks the human orexin 1 receptor; O43613; OX1R-expressing cells, FRET antagonist read-out; inhibition, % at 6.6 µM; 330,000 tested, 1.8% active; AID 485270; in the data active = inhibition mostly above about 38%, no sharp cut-off; inactive = mostly below about 40%
TAAR1 antagonist: human TAAR1 antagonism; Q96RJ0; CHO RD-HGA16 TAAR1, Fluo-8 calcium fluorescence, antagonist; inhibition, % at 3 µM; 360,000 tested, 1.5% active;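 active = inhibition above a per-plate cutoff, the mean inhibition of test compounds on that plate plus 3 SD, cut at about 49% in these data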
Target sequence (Q96RJ0 whole entry, looked up): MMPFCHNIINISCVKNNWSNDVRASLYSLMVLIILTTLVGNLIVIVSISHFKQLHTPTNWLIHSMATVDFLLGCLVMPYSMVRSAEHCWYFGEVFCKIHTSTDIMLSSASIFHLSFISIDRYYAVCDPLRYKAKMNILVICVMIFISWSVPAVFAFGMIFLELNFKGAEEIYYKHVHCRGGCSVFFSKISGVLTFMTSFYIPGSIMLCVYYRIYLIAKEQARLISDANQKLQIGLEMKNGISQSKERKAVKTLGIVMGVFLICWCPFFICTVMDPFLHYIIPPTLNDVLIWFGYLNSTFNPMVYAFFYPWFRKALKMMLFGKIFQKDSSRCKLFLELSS
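Material: CHO RD-HGA16 cells bearing hTAAR1; compound dosing: one-point dosing, 3 µM nominal final; schedule: dye loading 75 min at 37 °C, then 30 min room temperature; measured by: calcium fluorescence with Fluo-8; control set: vehicle and agonist controls; replication: n of 1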
TAAR1 agonist: human TAAR1 agonism | Q96RJ0 | 360,000 tested, 0.99% active | CHO RD-HGA16 TAAR1, Fluo-8 calcium fluorescence; vehicle wells 0%, saturating PEA agonist 100% | activation, % at 3 µM;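 active = activation above the mean activation of all test compounds in the run plus 3 SD, cut at about 38% in these data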
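Signal – calcium-sensitive Fluo-8 signal, excitation 470-495, emission 515-575 nm · System – RD-HGA16 (CHO) cells co-expressing Gα16 and hTAAR1 · Incubation – 17-24 h seeding, 75 min 37 °C dye, 30 min RT · Compound dosing – 3 µM single concentration · Repeats – no replicates (n 1)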
GalR3 antagonist: blocks the human galanin receptor 3; O60755; HEK293 GalR3-CNG cAMP membrane potential fluorescence; galR3 body fused to GalR1 C-terminus; inhibition, % at 3 µM; 360,000 tested, 0.44% active;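 active = inhibition above the screen-wide average plus 3 SD, cut at about 13% in these data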;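 also: forskolin and galanin both at EC90 stimulate the cells; cAMP rise reported by CNG channel membrane potential dye signal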
Target sequence (O60755 1-299 limits assumed): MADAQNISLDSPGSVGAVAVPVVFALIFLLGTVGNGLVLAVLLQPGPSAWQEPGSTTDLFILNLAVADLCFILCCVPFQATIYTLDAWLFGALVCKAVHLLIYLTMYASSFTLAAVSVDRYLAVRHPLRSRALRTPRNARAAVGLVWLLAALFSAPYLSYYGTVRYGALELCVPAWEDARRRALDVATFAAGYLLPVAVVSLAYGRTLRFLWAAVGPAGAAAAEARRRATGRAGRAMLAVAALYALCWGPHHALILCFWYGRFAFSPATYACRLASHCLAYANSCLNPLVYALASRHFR
Hits are given with their value; – = inactive; · = no result given. Hits are enriched below; roughly 4.3% of the tested compounds scored in any of these assays.

SMILES	OX1R antag-1	CHO parental Ca	OX1R antag-2	TAAR1 antagonist	TAAR1 agonist	GalR3 antagonist
CCC1(CC)SCCNC1=O	·	·	·	–	–	–
O=C(CSc1nnc(NC(=O)c2ccc(F)cc2)s1)NC1CCCC1	–	–	–	–	–	–
Cc1cc(C)nc(/N=c2/ssnc2Cl)c1	–	–	–	–	–	–
O=C(CCC(=O)Nc1ccccc1)NNC(=O)c1cccs1	–	–	–	–	39	–
O=C(/C=C\c1cn(-c2ccccc2)nc1-c1ccccc1)Nc1nccs1	–	–	–	51	–	–
Cc1ccc(OCc2cc(C(=O)NCc3cnn(-c4cccc(F)c4)c3)no2)cn1	–	–	–	–	–	–
O=[N+]([O-])c1ccc(C(=S)N2CCC(Cc3ccccc3)CC2)cc1	–	–	–	53	–	–
CCN1CCN(S(=O)(=O)c2ccc(OC)cc2)CC1	–	–	–	–	–	–
CCN(CC(=O)Nc1ccccc1OC)C(=O)c1ccc2[nH]c3c(c2c1)CC(C)CC3 (stereo not drawn)	–	–	–	56	–	–
COc1ccc(NC(=O)/C(Cl)=C(/Cl)S(=O)Cc2ccccc2)cn1 (stereo not drawn)	–	–	–	74	41	–
COc1ccc(/C=N/Nc2ncccc2[N+](=O)[O-])c(OC)c1	–	–	50	–	–	–
C=CC[C@@H](CC(=O)N(CCO)Cc1ccccc1)C(=O)N[C@H](COC(=O)[C@@H](CC=C)CC(=O)OC(C)(C)C)C(C)(C)C	–	–	–	–	–	–
O=C(Cc1ccc(Cl)cc1)NN1C(=O)c2ccccc2C1=O	–	–	–	–	–	–
COc1ccc(CCNC(=O)Cn2cnc3sc(C)c(-c4ccc(F)cc4)c3c2=O)cc1OC	–	–	–	–	54	–
CCn1c(=NC(=O)c2ccco2)sc2cccc(F)c21	–	–	64.8	–	–	·
CCO[C@@H]1OC(C(=O)N2CCN(Cc3ccccc3)CC2)=C[C@H](c2ccc(Br)cc2)[C@H]1CCCO	–	–	–	49	–	–
COc1ccc(-c2csc(NC(=O)c3cc(=O)c4ccccc4o3)n2)cc1OC	–	–	–	–	–	–
c1cc(-c2cc3cc4c(cc3cn2)OCO4)cs1	–	–	70	–	–	–
O=C(CN1CCCC1c1cccs1)Nc1cccc(S(=O)(=O)N2CCCC2)c1 (stereo not drawn)	–	–	32	–	–	–
CNc1nnc(Sc2ncccc2[N+](=O)[O-])s1	–	–	48	–	–	–
CC1Nc2ncnc(N3CCc4ccccc4C3)c2N(Cc2ccccc2)C1=O (stereo not drawn)	·	·	·	–	38.6	–
c1ccc(N2CCN(CC3CCCCC3)CC2)cc1	·	·	·	–	–	–
O=C(Cn1cnc2sc(-c3ccccc3)cc2c1=O)NCCc1ccccc1	–	–	–	–	39	–
CN(C)CCN(C(=O)c1cccs1)c1nc2cc3c(cc2s1)OCCO3	–	–	–	–	–	–
CCN(CC(O)CON=C1c2ccccc2-c2ccccc21)S(=O)(=O)c1ccc(C)cc1 (stereo not drawn)	–	–	73	–	–	–
SMILES	OX1R antag-1	CHO parental Ca	OX1R antag-2	TAAR1 antagonist	TAAR1 agonist	GalR3 antagonist
O=C(COC(=O)c1ccc([N+](=O)[O-])s1)NNC(=O)c1ccccc1	–	–	57	·	·	·
CCCCn1c(N)c(N(CC)C(=O)C2CCN(C(=O)c3ccccc3C)CC2)c(=O)[nH]c1=O	–	–	–	–	–	–
O=P1(NC2CCCCC2)OCC2(CO1)COP(=O)(NC1CCCCC1)OC2 (stereo not drawn)	·	·	·	–	–	–
CNC(=O)C12CCC(C)(c3nc4cc(C)c(C)cc4nc31)C2(C)C (stereo not drawn)	–	–	–	–	–	–
CSCC(=O)NC1CCCc2c1cnn2-c1cc(F)cc(F)c1 (stereo not drawn)	·	·	·	–	–	–
O=S1(=O)CC(N2CCCC2)CN1Cc1cn(Cc2ccc(Cl)cc2)nn1 (stereo not drawn)	·	·	·	–	–	–
COc1ccc(N(CC(=O)NCCc2ccc(OC)c(OC)c2)S(=O)(=O)c2c(C)noc2C)cc1	–	–	–	–	–	–
CN(CC(=O)Nc1nc2ccccc2s1)S(=O)(=O)c1ccc(Cl)cc1	–	–	–	–	–	–
COc1ccc(Cl)cc1CN1CCN(c2nc(C)cc(C)c2C#N)CC1	–	–	–	–	–	–
N#Cc1c(NC(=O)c2ccco2)sc2c1CCC2	–	–	–	–	–	–
COCCOc1ccc(C(F)(F)F)cc1NC(=O)c1ccc(C)cc1	–	38.6	–	–	–	–
O=C(CSc1nc(O)cc(=O)n1C1CCCC1)Nc1cccc(Cl)c1Cl	–	–	–	–	–	–
CC(NC(=O)c1cc2c(=O)n3ccccc3nc2n(CC2CCCO2)c1=N)c1ccccc1 (stereo not drawn)	–	–	37	–	–	–
CS(=O)(=O)Nc1cccc(NC(=O)c2cccc3c(-c4ccc(F)c(F)c4)coc23)c1	·	·	·	64	–	–
O=C(/C=C/c1cccs1)NC(=S)NNC(=O)Cc1cccs1	–	–	–	–	67	–
CCOC(=O)/C(=C/C=C1\Sc2cc(OCC)c(OCC)cc2N1CC)C(C)=O	108	85	–	73	158	–
Cc1ccc(CN(C(=O)Cc2cccs2)C(C(=O)NC2CCCC2)c2ccncc2)cc1 (stereo not drawn)	–	–	–	–	–	–
O=C(Nc1ccc(Cl)cc1)N1CCCN(c2ccc(C(F)(F)F)cc2[N+](=O)[O-])CC1	57	–	–	–	–	–
COc1ccc(C(=O)CSc2nnc(CN3CCCCC3)n2-c2ccc(Cl)cc2)cc1OC	–	–	–	–	44	–
CC(=O)Nc1ccc(NC(=O)Nc2ccc3c(c2)N(C)C(=O)CS3)cc1	–	–	–	–	–	–
CCc1sc(/C=C(/C#N)C(N)=S)cc1[N+](=O)[O-]	·	·	·	–	–	–
CCCN1CCN(CCCNC(=O)CN2C(=O)c3cccnc3Oc3ccc(C)cc32)CC1	–	–	–	–	–	–
CC12CCC(c3c(C(=O)O)nn(-c4ccccc4)c31)C2(C)C (stereo not drawn)	–	–	41	–	–	–
CCOC(=O)N1CCN(c2nc(-c3cccs3)nc3ccccc23)CC1	–	–	74.5	–	–	–
COc1cccc(NC(=O)CN2C(=O)CSc3ccc(S(=O)(=O)N4CCOCC4)cc32)c1	–	–	–	–	–	–
CN(C)n1cccc1/C=C(\C#N)S(=O)(=O)c1ccc(Cl)cc1	63	65	–	–	–	–
COc1ccccc1C=NNC(=O)C(=O)NN=Cc1ccccc1OC	·	·	·	–	–	–
